Measured values published in ChEMBL document CHEMBL1240380, “Acinetobacter baumannii increases tolerance to antibiotics in response to monovalent cations” (Antimicrob Agents Chemother, 2010).
Activity calls are given as the source filed them. No cut-off for these calls is given here.

Assays:
Acinetobacter baumannii [1] = experiment: Antibacterial activity against Acinetobacter baumannii ATCC 17978 assessed as bacterial growth at 0.09 mg/L in presence of 150 mM NaCl; type: functional, organism-based
In short: (§1)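 Overnight cultures were diluted 1:100 in NaCl-free MHB and grown to OD600 0.4. They were then diluted to 10^5 CFU/ml in MHB with or without 150 mM NaCl, plus or minus antibiotic. Growth was run in triplicate for 12 h at 37°C with shaking at 180 rpm, and OD600 was read every 2 h.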

Acinetobacter baumannii [2] = experiment: Antibacterial activity against Acinetobacter baumannii using MHB medium assessed as bacterial growth at 0.09 mg/L in presence of 150 mM of KCl; type: functional, organism-based
In short: as §1, with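 “Growth-curve challenge with 150 mM KCl in place of NaCl. Overnight” for “Overnight”, “KCl,” for “NaCl,”, “plus” for “plus or minus”, “Cultures ran” for “Growth was run”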

Acinetobacter baumannii [3] = experiment: Antibacterial activity against Acinetobacter baumannii isolate 2824 isolated from human urine; type: functional, organism-based
Acinetobacter baumannii [4] = experiment: Antibacterial activity against Acinetobacter baumannii isolate 4860 isolated from human urine; type: functional, organism-based
Acinetobacter baumannii [5] = experiment: Antibacterial activity against Acinetobacter baumannii isolate 5191 isolated from human urine; type: functional, organism-based
Acinetobacter baumannii [6] = experiment: Antibacterial activity against Acinetobacter baumannii ATCC 17978 isolated from human CSF; type: functional, organism-based
Acinetobacter baumannii [7] = experiment: Antibacterial activity against Acinetobacter baumannii isolate 510 isolated from human sputum; type: functional, organism-based
Acinetobacter baumannii [8] = experiment: Antibacterial activity against Acinetobacter baumannii isolate 2898 isolated from human ankle; type: functional, organism-based
Acinetobacter baumannii [9] = experiment: Antibacterial activity against Acinetobacter baumannii ATCC 17978 assessed as bacterial growth at 0.75 mg/L in presence of 150 mM NaCl; type: functional; in short: as §1
Acinetobacter baumannii [10] = experiment: Antibacterial activity against Acinetobacter baumannii using MHB medium assessed as bacterial growth at 0.75 mg/L in presence of 150 mM of KCl; type: functional, organism-based
In short: as §1, with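 “Growth-curve challenge with 150 mM KCl in place of NaCl. Overnight” for “Overnight”, “KCl,” for “NaCl,”, “plus” for “plus or minus”, “Cultures ran” for “Growth was run”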

Acinetobacter baumannii [11] = experiment: Antibacterial activity against Acinetobacter baumannii using MHB medium assessed as bacterial growth at 1.5 mg/L after 12 hrs in presence of 30 mg/L efflux pump inhibitor PAbetaN; type: functional, organism-based
Acinetobacter baumannii [12] = experiment: Antibacterial activity against Acinetobacter baumannii using MHB medium with 150 mM assessed as bacterial growth at 1.5 mg/L after 12 hrs in presence of 30 mg/L efflux pump inhibitor PAbetaN; type: functional, organism-based
Acinetobacter baumannii [13] = experiment: Antibacterial activity against Acinetobacter baumannii ATCC 17978 using MHB medium assessed as bacterial growth at 0.75 mg/L after 12 hrs; type: functional, organism-based; in short: as §1
Acinetobacter baumannii [14] = experiment: Antibacterial activity against Acinetobacter baumannii ATCC 17978 using MHB medium with 150 mM NaCl assessed as bacterial growth at 0.75 mg/L after 12 hrs; type: functional, organism-based; in short: as §1
Acinetobacter baumannii [15] = experiment: Antibacterial activity against Acinetobacter baumannii isolate 510 using MHB medium assessed as bacterial growth at 0.75 mg/L after 12 hrs; type: functional, organism-based; in short: as §1
Acinetobacter baumannii [16] = experiment: Antibacterial activity against Acinetobacter baumannii isolate 510 using MHB medium with 150 mM NaCl assessed as bacterial growth at 0.75 mg/L after 12 hrs; type: functional, organism-based; in short: as §1
Acinetobacter baumannii [17] = experiment: Antibacterial activity against Acinetobacter baumannii isolate 2824 using MHB medium assessed as bacterial growth at 0.75 mg/L after 12 hrs; type: functional, organism-based; in short: as §1
Acinetobacter baumannii [18] = experiment: Antibacterial activity against Acinetobacter baumannii isolate 2824 using MHB medium with 150 mM NaCl assessed as bacterial growth at 0.75 mg/L after 12 hrs; type: functional, organism-based; in short: as §1
Acinetobacter baumannii [19] = experiment: Antibacterial activity against Acinetobacter baumannii isolate 2898 using MHB medium assessed as bacterial growth at 0.75 mg/L after 12 hrs; type: functional, organism-based; in short: as §1
Acinetobacter baumannii [20] = experiment: Antibacterial activity against Acinetobacter baumannii isolate 2898 using MHB medium with 150 mM NaCl assessed as bacterial growth at 0.75 mg/L after 12 hrs; type: functional, organism-based; in short: as §1
Acinetobacter baumannii [21] = experiment: Antibacterial activity against Acinetobacter baumannii isolate 4860 using MHB medium assessed as bacterial growth at 0.75 mg/L after 12 hrs; type: functional, organism-based; in short: as §1
Acinetobacter baumannii [22] = experiment: Antibacterial activity against Acinetobacter baumannii isolate 4860 using MHB medium with 150 mM NaCl assessed as bacterial growth at 0.75 mg/L after 12 hrs; type: functional, organism-based; in short: as §1
Acinetobacter baumannii [23] = experiment: Antibacterial activity against Acinetobacter baumannii isolate 5191 using MHB medium assessed as bacterial growth at 0.75 mg/L after 12 hrs; type: functional, organism-based; in short: as §1
Acinetobacter baumannii [24] = experiment: Antibacterial activity against Acinetobacter baumannii isolate 5191 using MHB medium with 150 mM NaCl assessed as bacterial growth at 0.75 mg/L after 12 hrs; type: functional, organism-based; in short: as §1
Acinetobacter baumannii [25] = experiment: Antibacterial activity against Acinetobacter baumannii ATCC 17978 using MHB medium after 24 hrs; type: functional
In short: (§2)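 MIC by CLSI broth microdilution in MHB, with the medium supplemented with 150 mM NaCl where indicated. The read-out was taken after 24 h of drug exposure.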

Acinetobacter baumannii [26] = experiment: Antibacterial activity against Acinetobacter baumannii ATCC 17978 using MHB medium with 150 mM NaCl after 24 hrs; type: functional; in short: as §2
Acinetobacter baumannii [27] = experiment: Antibacterial activity against Acinetobacter baumannii isolate 510 using MHB medium after 24 hrs; type: functional, organism-based; in short: as §2
Acinetobacter baumannii [28] = experiment: Antibacterial activity against Acinetobacter baumannii isolate 510 using MHB medium with 150 mM NaCl after 24 hrs; type: functional, organism-based; in short: as §2
Acinetobacter baumannii [29] = experiment: Antibacterial activity against Acinetobacter baumannii isolate 2824 using MHB medium after 24 hrs; type: functional, organism-based; in short: as §2
Acinetobacter baumannii [30] = experiment: Antibacterial activity against Acinetobacter baumannii isolate 2824 using MHB medium with 150 mM NaCl after 24 hrs; type: functional, organism-based; in short: as §2
Acinetobacter baumannii [31] = experiment: Antibacterial activity against Acinetobacter baumannii isolate 2898 using MHB medium after 24 hrs; type: functional, organism-based; in short: as §2
Acinetobacter baumannii [32] = experiment: Antibacterial activity against Acinetobacter baumannii isolate 2898 using MHB medium with 150 mM NaCl after 24 hrs; type: functional, organism-based; in short: as §2
Acinetobacter baumannii [33] = experiment: Antibacterial activity against Acinetobacter baumannii isolate 4860 using MHB medium after 24 hrs; type: functional, organism-based; in short: as §2
Acinetobacter baumannii [34] = experiment: Antibacterial activity against Acinetobacter baumannii isolate 4860 using MHB medium with 150 mM NaCl after 24 hrs; type: functional, organism-based; in short: as §2
Acinetobacter baumannii [35] = experiment: Antibacterial activity against Acinetobacter baumannii isolate 5191 using MHB medium after 24 hrs; type: functional, organism-based; in short: as §2
Acinetobacter baumannii [36] = experiment: Antibacterial activity against Acinetobacter baumannii isolate 5191 using MHB medium with 150 mM NaCl after 24 hrs; type: functional, organism-based; in short: as §2
Acinetobacter baumannii [37] = experiment: Antibacterial activity against Acinetobacter baumannii using MHB medium with NaCl in presence of efflux pump inhibitor PAbetaN; type: functional, organism-based
In short: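 Cells in MHB with or without 150 mM NaCl were pretreated with 60 mg/liter PAβN for 30 min at room temperature before antibiotic was added. Cultures at 10^5 CFU/ml were then grown in triplicate for 12 h at 37°C with shaking at 180 rpm, and OD600 was monitored every 2 h.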

C[C@H]1COc2c(N3CCN(C)CC3)c(F)cc3c(=O)c(C(=O)O)cn1c23
Activity (Acinetobacter baumannii [1]): inactive | Activity (Acinetobacter baumannii [2]): inactive | Activity (Acinetobacter baumannii [3]): inactive | Activity (Acinetobacter baumannii [4]): inactive | Activity (Acinetobacter baumannii [5]): inactive

CO/N=C(\C(=O)N[C@@H]1C(=O)N2C(C(=O)[O-])=C(C[N+]3(C)CCCC3)CS[C@H]12)c1csc(N)n1
Activity (Acinetobacter baumannii [6]): Active | Activity (Acinetobacter baumannii [7]): inactive | Activity (Acinetobacter baumannii [3]): inactive | Activity (Acinetobacter baumannii [8]): inactive | Activity (Acinetobacter baumannii [4]): inactive | Activity (Acinetobacter baumannii [5]): inactive

CO/N=C(\C(=O)N[C@@H]1C(=O)N2C(C(=O)O)=C(CSc3nc(=O)c(O)nn3C)CS[C@H]12)c1csc(N)n1
Activity (Acinetobacter baumannii [7]): inactive | Activity (Acinetobacter baumannii [3]): inactive | Activity (Acinetobacter baumannii [8]): inactive | Activity (Acinetobacter baumannii [4]): inactive | Activity (Acinetobacter baumannii [5]): inactive

C[C@@H](O)[C@H]1C(=O)N2C(C(=O)O)=C(S[C@@H]3CN[C@H](C(=O)N(C)C)C3)[C@H](C)[C@H]12
Activity (Acinetobacter baumannii [6]): Active | Activity (Acinetobacter baumannii [7]): Active | Activity (Acinetobacter baumannii [3]): Active | Activity (Acinetobacter baumannii [8]): Active

CC(C)(O/N=C(\C(=O)N[C@@H]1C(=O)N2C(C(=O)[O-])=C(C[n+]3ccccc3)CS[C@H]12)c1csc(N)n1)C(=O)O
Activity (Acinetobacter baumannii [7]): inactive | Activity (Acinetobacter baumannii [3]): inactive | Activity (Acinetobacter baumannii [8]): inactive | Activity (Acinetobacter baumannii [4]): inactive | Activity (Acinetobacter baumannii [5]): inactive

CO/N=C(\C(=O)N[C@@H]1C(=O)N2C(C(=O)O)=C(COC(C)=O)CS[C@H]12)c1csc(N)n1
Activity (Acinetobacter baumannii [7]): inactive | Activity (Acinetobacter baumannii [3]): inactive | Activity (Acinetobacter baumannii [8]): inactive | Activity (Acinetobacter baumannii [4]): inactive | Activity (Acinetobacter baumannii [5]): inactive

COLISTIN
Activity (Acinetobacter baumannii [9]): inactive | Activity (Acinetobacter baumannii [10]): inactive | Activity (Acinetobacter baumannii [11]): inactive | Activity (Acinetobacter baumannii [12]): inactive | Activity (Acinetobacter baumannii [13]): Active | Activity (Acinetobacter baumannii [14]): inactive | Activity (Acinetobacter baumannii [15]): Active | Activity (Acinetobacter baumannii [16]): inactive | Activity (Acinetobacter baumannii [17]): Active | Activity (Acinetobacter baumannii [18]): inactive | Activity (Acinetobacter baumannii [19]): Active | Activity (Acinetobacter baumannii [20]): inactive | Activity (Acinetobacter baumannii [21]): Active | Activity (Acinetobacter baumannii [22]): inactive | Activity (Acinetobacter baumannii [23]): Active | Activity (Acinetobacter baumannii [24]): inactive | MIC (Acinetobacter baumannii [25]): 0.75 µg/mL | MIC (Acinetobacter baumannii [26]): 1.5 µg/mL | MIC (Acinetobacter baumannii [27]): 0.75 µg/mL | MIC (Acinetobacter baumannii [28]): 1.5 µg/mL | MIC (Acinetobacter baumannii [29]): 0.75 µg/mL | MIC (Acinetobacter baumannii [30]): 1.5 µg/mL | MIC (Acinetobacter baumannii [31]): 1 µg/mL | MIC (Acinetobacter baumannii [32]): 1.5 µg/mL | MIC (Acinetobacter baumannii [33]): 2 µg/mL | MIC (Acinetobacter baumannii [34]): 1.5 µg/mL | MIC (Acinetobacter baumannii [35]): 0.75 µg/mL | MIC (Acinetobacter baumannii [36]): 1.5 µg/mL | MIC (Acinetobacter baumannii [37]): > 4 µg/mL
